# Assay outcomes (PubChem BioAssay)
# An excerpt weighted towards active compounds, which were near 0.27% of everything screened.
# ERAP1 inh – inhibitors of human ERAP1 aminopeptidase; recombinant ERAP1, Leu-AMC fluorescence, 60 min; inhibition, % at 10.7 µM; 0.15% of 340,000 active;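 active = mean replicate inhibition of at least 30%, or all replicates individually reaching that 30% level; inactive = mean below 30% and not every replicate reaching it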;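 note: 0% = neutral control wells and 100% = L-leucinethiol positive control wells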
# Xi reactivation – X-chromosome reactivation activator; XiGFP mouse fibroblasts, % GFP-positive cells imaging, 3 d; cells co-treated with 5-aza-dC sensitizer; scaled so ellipticine positive control = 100%; activation, % at 7.58 µM; 0.055% of 360,000 active; AID 743238;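 active = mean normalized replicate activation at least 10% and every replicate at or above 10%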;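 note: 0% = median of on-plate neutral control wells and 100% = ellipticine 6 µM median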
#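 System: XiGFP fibroblasts, SV40-immortalized. Medium: DMEM plus 5-aza-dC sensitizer. Doses: single point. Timing: 3 d treatment, 15 min room-temperature fixation. Control set: ellipticine 6 µM.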
# CaV13 ICDI inh – Primary screen for inhibitors of IQ motif and Ca2+-dependent inactivation inhibitor domain binding in CACNA1D, Förster resonance energy transfer in living cells, …; 0.098% of 340,000 active; HEK cells, CFP/YFP FRET ICDI-IQ, plate reader, 10 min; percent FRET-ratio fall versus neutral wells; inhibition, % at 12.3 µM;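 active = mean replicate inhibition of at least 30% and at least 1% of replicates passing that level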;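 note: 0% = median of the neutral control wells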
# PvdQ inh – P. aeruginosa PvdQ acylase inhibition; purified PvdQ acylase, fluorescence plate reader; inhibition, % at 10 µM; 0.063% of 340,000 active; in the data active = inhibition above about 30%, passing the limit was not always enough;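 note: 0% = vehicle neutral wells and 100% = reference inhibitor wells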
# * hit, by the source's call; nt = no result shown; + = active, no number.
SMILES,ERAP1 inh,Xi reactivation,CaV13 ICDI inh,PvdQ inh
Cc1ccc2nc3c(cc(C(=O)NCCc4ccccc4)c(=N)n3CCN3CCOCC3)c(=O)n2c1,nt,nt,nt,-5.1
O=C(/C=C/c1ccc(Br)cc1)c1ccc(NC(=O)c2ccco2)cc1,nt,0.0,-5.4,-7.0
COc1ccccc1Nc1ccc2c(O)cc(S(=O)(=O)O)cc2c1,37.9*,0.0,-6.3,10.4
Cc1cccc(S(=O)(=O)N2CCCCN3[C@@H](CO)[C@@H](c4ccc(C#C[C@H](C)O)cc4)[C@@H]3C2)c1,-0.3,0.1,nt,nt
O=C(CC1CC1)Nc1ccc2c(c1)[C@H]1C[C@@H](CC(=O)N3CCc4ccccc4C3)O[C@@H](CO)[C@H]1O2,-2.6,0.0,nt,nt
O=C(NC1CC1)c1cc(Cl)ccc1[N+](=O)[O-],nt,nt,-3.5,9.3
O=C(CSc1cn[nH]n1)Nc1cccc(C(=O)O)c1,32.4*,0.2,-2.6,-1.0
Cc1nc2ccc(NC(=O)C3COc4ccccc4O3)cc2s1 (stereo not given),-0.6,0.0,3.8,-3.0
CC(=NNc1nc2ccccc2o1)c1ncccn1,9.6,-0.1,-7.1,-0.6
CC[n+]1c(/C=C/c2c[nH]c3ccccc23)ccc2cc(C)ccc21,14.3,103.0*,-194.2,-19.2
N#CC(c1ccc(F)cc1)c1ccc(C(=O)c2ccccc2)cc1 (stereo not given),nt,nt,nt,48.0*
CN1OC[C@@H]2CN(C(=O)CCc3ccccc3)[C@H](c3cccc(N4CCOCC4)c3)C[C@@H]21,1.6,0.2,-6.0,-11.1
Cc1ccc(-c2cn3nc(-c4ccccc4)c(-c4ccccc4)nc3n2)cc1,-0.2,78.5*,-3.2,nt
Cc1c(Nc2c3ccccc3nc3ccccc23)c(=O)n(-c2ccccc2)n1C,-35.7,0.0,165.0*,0.6
O=[N+]([O-])c1ccc(N2N=C(c3ccccc3)CC2c2ccccc2O)cc1 (stereo not given),2.3,32.3*,-9.8,10.5
N#Cc1ccccc1OCC(=O)OCC(=O)c1ccc2c(c1)NC(=O)CO2,35.7*,nt,-4.7,-7.3
O=C(N[C@H]1CC[C@H](CCNC(=O)C2CCOCC2)O[C@@H]1CO)c1ccccn1,-1.9,0.2,nt,nt
CCn1c(C)[n+](CC)c2ccc(C(=O)N(C)c3ccccc3)cc21,71.3*,0.0,-7.2,-5.0
CCOc1ccc(C2C(C#N)=C(N)Oc3cc(O)ccc32)cc1OCC (stereo not given),-0.9,0.0,57.7*,3.2
COc1ccc2oc(=O)c(-c3nc(C)cs3)cc2c1,nt,nt,-15.7,-3.1
CCOC(=O)c1nnn(CC(=O)NC(=O)Nc2ccccc2)c1C(=O)OCC,nt,-0.2,-6.1,5.4
N#Cc1c(NCCCO)nc(NCc2ccccc2)c2c1CCN(Cc1ccccc1)C2,nt,nt,32.1*,-1.1
Cc1cc(NC(=O)c2cc([N+](=O)[O-])ccc2Cl)no1,0.1,0.1,-13.6,87.8*
CC1(C)NC(=O)N(CC(=O)OCC(=O)NC(=O)c2ccccc2)C1=O,63.7*,0.0,nt,-12.9
Cc1cc(-n2c(=O)c(C#N)cc3c(=O)n4cccc(C)c4nc32)no1,nt,nt,42.5*,-32.5
SMILES,ERAP1 inh,Xi reactivation,CaV13 ICDI inh,PvdQ inh
O=C(NCc1ccccc1Cl)c1cccc2c1C(=O)c1ccc(-c3ccc(OC(F)(F)F)cc3)cc1S2(=O)=O,nt,nt,nt,-9.9
COc1ccc2c3c(n(C)c2c1)[C@@H](CO)N(C)CC31CCN(S(C)(=O)=O)CC1,nt,0.3,nt,nt
Cc1nc2ccc(NC(=O)c3ccccc3)cc2s1,2.2,-0.1,-17.2,-6.4
O=C(O)c1cc(Nc2cc(Cl)c3nonc3c2[N+](=O)[O-])ccc1O,35.8*,0.0,-2.9,-0.3
CCc1ccccc1OCC(=O)Nc1ccc(N2CCCC2)cc1C,1.5,37.5*,-6.4,-18.5
NS(=O)(=O)c1ccc(N2N=C(c3ccccc3)CC2c2ccccc2Br)cc1 (stereo not given),6.0,0.0,-5.1,-26.0
CCN1CCN(c2ccc(S(=O)(=O)N3CCCCC3)cc2NC(=O)c2ccccc2)CC1,103.2*,0.0,-6.3,-0.4
CCN(CC)c1ccc2cc(C(N)=O)c(=N)oc2c1,-0.3,0.0,4.0,9.6
CCN(C(=O)COC(=O)c1cnc(C)cn1)C1CCS(=O)(=O)C1 (stereo not given),69.0*,0.4,-5.9,10.1
N#CCn1c(C2CCCCC2)nc2ccccc2c1=O,nt,nt,-4.9,35.1*
N#CC1=C(N)OC2=C(C(=O)CCC2)C1c1cc2c(cc1Cl)OCO2 (stereo not given),3.8,0.2,-4.7,7.6
Cc1c(Nc2nc3ccccc3nc2N2CCN(c3ccccc3)CC2)c(=O)n(-c2ccccc2)n1C,nt,nt,-3.5,-7.4
O=C(O)c1cccc(Nc2nc(-c3cc4ccccc4oc3=O)cs2)c1,-5.8,0.0,76.9*,-3.4
O=S(=O)(N[C@H]1CC[C@@H](CCn2cc(-c3cccnc3)nn2)O[C@@H]1CO)c1ccc(F)cc1,2.4,-0.2,nt,nt
O=C(NN1CCOCC1)c1ccc(Cl)cc1Cl,-0.9,-0.1,-2.6,15.6
N#CC1=C(N)OC2=C(C(=O)CCC2)C1c1cc2c(cc1Br)OCO2 (stereo not given),-4.9,-0.1,60.0*,1.3
CO[C@@H]1CN(C)C(=O)c2cc(NS(=O)(=O)c3ccc(-c4ccccc4)cc3)ccc2OC[C@@H](C)NC[C@@H]1C,5.1,-0.1,nt,nt
Cc1ccc2nc3c(cc(C(=O)NCc4ccccc4)c(=N)n3CCCn3ccnc3)c(=O)n2c1,-205.4,-0.1,+,-14.5
C/C=C/c1ccc([C@@H]2[C@@H](CNC(=O)c3ccccc3)N(C(C)=O)[C@H]2CO)cc1,nt,0.0,nt,nt
O=c1c2ccccc2sn1-c1ccc(Cl)cc1Cl,81.4*,0.0,-4.0,nt
Cc1cc(=O)oc2c(CN3CCCCC3)c(O)ccc12,46.3*,0.1,-4.6,-0.1
O=[N+]([O-])c1cccc(-c2n[nH]c(=S)n2-c2ccc(Br)cc2)c1,0.9,-0.8,54.9*,6.1
C[C@@H]1CN([C@H](C)CO)S(=O)(=O)c2ccc(C#CC3(O)CCCC3)cc2O[C@@H]1CN(C)C(=O)Nc1cccc(F)c1,3.8,0.0,nt,nt
COc1cccc(NC(=O)CN(C)C(=O)CCCNC(=O)c2ccc(Cl)cc2)c1,0.5,0.2,-2.4,3.5
Cc1c(C)c2ccc(O)c(CN3CCN(C)CC3)c2oc1=O,31.0*,0.0,-3.8,1.7
SMILES,ERAP1 inh,Xi reactivation,CaV13 ICDI inh,PvdQ inh
CCN1[C@@H]2c3ccc(-c4ccncc4)c(=O)n3C[C@@H]2[C@@H](CO)[C@@H]1C(=O)NCCc1cn(C)cn1,-2.6,0.1,nt,nt
COCc1cc(C)nc(Sc2nc3c(c(=O)n(C)c(=O)n3C)n2C)c1C#N,31.5*,0.0,-18.6,-10.1
COc1ccc(CCNC(=O)/C(C#N)=C/c2ccc(OCC(=O)NCC3CCCO3)cc2)cc1OC (stereo not given),0.5,0.2,-4.0,35.4*
C[C@H]1CC=CC[C@@H](c2ccccc2)NC(=O)[C@H](Cc2ccccc2)N(C)C(=O)c2ccccc2O1 (mixture of isomers),nt,-0.1,nt,nt
N#CC(c1ccccc1)c1cccc(Cl)n1 (stereo not given),-3.9,0.2,-4.6,102.9*
CO[C@@H]1CN(C)C(=O)c2cc(NC(=O)c3cc(C)on3)ccc2OC[C@@H](C)N(S(=O)(=O)c2ccccc2)C[C@H]1C,1.4,nt,nt,nt
